Results gathered from unrelated publications.
Compare with care: the assays were run in different laboratories.
Target: SRSF protein kinase 3 (SRPK3, Homo sapiens, UniProt Q9UPE1)

Cc1ccc(Nc2nccc(N(C)c3ccc4c(C)n(C)nc4c3)n2)cc1S(N)(=O)=O
inhibition (enzyme activity; inhibitor; 0.3 µM): -13%

Cc1cnc(NC2CCOCC2)nc1-n1cnc(C(=O)NC(CN)c2cc(F)cc(Cl)c2)c1 (centres unmarked)
remaining activity (enzyme activity; inhibitor; radiometric; 1 µM): 114%

CCCOc1ccc(OC)c(F)c1C(=O)c1ccc(C(=O)N[C@@H]2CNC[C@H]2NC(=O)c2ccc3[nH]ncc3c2)cc1
remaining activity (enzyme activity; inhibitor; 10 µM): 77%

CC(C)(C)c1nc2c(s1)c1nc(N)ncc1c1ccc(NS(=O)(=O)c3c(F)cccc3F)c(F)c12
remaining activity (enzyme activity; inhibitor; radiometric; 1 µM): 97%

CC1=C(C#N)[C@@H](c2ccc3[nH]nc(C)c3c2)C(C#N)=C(c2ccc(Cl)cc2)N1
remaining binding (cell-free assay; competition with immobilised ligand; 1 µM): 100%

COc1cc2ncnc(Nc3ccc(Oc4ccccc4)c(C)c3C)c2cc1OC
inhibition (enzyme activity; inhibitor; 1 µM): 5%

Cn1c2c(c3ccc(Cl)c(Cl)c31)C(C#N)C1(CCN(C(=O)OC(C)(C)C)CC1)NC2=O (racemic)
ΔTm (thermal stability; DSF; 10 µM): 0 °C

Cc1cc(NC(=O)c2cccc3cc(-c4cccc5[nH]nc(N)c45)ccc23)ccc1F
activity vs control (enzyme activity; inhibitor; 0.1 µM): 113%

CNC(=O)c1cc(Oc2ccc(NC(=O)Nc3ccc(Cl)c(C(F)(F)F)c3)cc2)ccn1
inhibition (enzyme activity; inhibitor; 0.3 µM): -7%

Cn1c2c(Cl)c(Cl)ccc2c2cc[nH]c(=O)c21
ΔTm (thermal stability; DSF; 10 µM): 0.2 °C

Cc1cc(-n2nc(Cc3cc(F)cc(C(F)(F)F)c3)nc2C)ccc1C(N)=O
remaining binding (cell-free assay; competition with immobilised ligand; 1 µM): 100%

Nc1ncnc2occ(-c3ccc(NC(=O)Nc4cc(C(F)(F)F)ccc4F)cc3)c12
remaining signal (cell-free assay; inhibitor; 20 µM): 88%

O=C(NS(=O)(=O)c1ccc(NCC2CCOCC2)c([N+](=O)[O-])c1)c1ccc(N2CCN(Cc3ccc(C(F)(F)F)cc3-c3ccc(Cl)cc3)CC2)cc1Oc1cnc2[nH]ccc2c1
remaining binding (cell-free assay; competition with immobilised ligand; 1 µM): 100%

CC/C(=N\NC(=O)NCc1cccc(O)c1)c1ccc(O)c(C)c1O
inhibition (enzyme activity; inhibitor; 0.1 µM): -2.9%

COc1cc(-c2cn(C3CCc4c(F)cccc4N(CC(F)(F)F)C3=O)nn2)ccc1-n1cnc(C)c1 (centres unmarked)
remaining binding (cell-free assay; competition with immobilised ligand; 1 µM): 100%

Cn1c2c(c3ccc(Cl)c(Cl)c31)C(C#N)C(C)(C)NC2=O (centres unmarked)
ΔTm (thermal stability; DSF; 10 µM): 1.5 °C

CS(=O)(=O)NCC[C@H](NC(=O)c1cncc2c1cnn2-c1ccc(F)cc1)c1ccnc(S(C)(=O)=O)c1
remaining binding (cell-free assay; competition with immobilised ligand; 1 µM): 100%

CN1CC(Oc2cnc(C#N)cc2-c2ccn3nc(NC(=O)C4CC4)cc3c2)C1
inhibition (enzyme activity; inhibitor; 1 µM): -3%

CNCc1ccccc1-c1csc([C@H](C)Nc2nc(C)nc3cc(OC)c(OC)cc23)c1
remaining binding (cell-free assay; competition with immobilised ligand; 1 µM): 89%

CCN(CC)CCNC(=O)c1c(C)[nH]c(/C=C2\C(=O)Nc3ccc(F)cc32)c1C
inhibition (enzyme activity; inhibitor; 10 µM): 15%
